# Measurements from different studies.
# Lines come from different studies, so protocols differ.
Structure (SMILES),organism,assay,test system,conditions,quantity,value
Nc1nc(O)c2ncn(COC(CO)CO)c2n1,Human betaherpesvirus 5,cytopathic effect,AD169,,IC50,0.9 µM
c1ccc(C2CCN(c3nc(-c4ccn[nH]4)nc4ccccc34)C2)nc1 (centres unmarked),Trypanosoma cruzi,"parasite growth, imaging",U2OS,"intracellular, amastigote",IC50,14.3 µM
CCCCNC(=O)c1c(N)sc2c1CCCC2,Mycobacterium tuberculosis,"microbial growth, resazurin",H37RV,,MIC,> 300 µM
O=C(N[C@@H](Cc1ccccc1)C(=O)c1cc(-c2ccccc2)no1)[C@H](Cc1ccccc1)NC(=O)N1CCOCC1 (mixture of isomers),Trypanosoma cruzi,parasite growth,TULAHUEN,"intracellular, amastigote",IC50,28 µM
Cc1ccc2nc(-c3ccc(Cl)cc3)cn2c1,Trypanosoma cruzi,parasite growth,TULAHUEN,"6 days, intracellular, amastigote",EC90,> 5 µM
O=C1NN=C(N=Cc2ccc(O)cc2O)C1=NNn1c(-c2ccccc2)nc2ccccc2c1=O,Monascus purpureus,"microbial growth, broth dilution",,,MIC,53.5 µM
CC(C)(C)c1nc(N2CCCCC2)c2ccccc2n1,Trypanosoma cruzi,"parasite growth, imaging",U2OS,"intracellular, amastigote",IC50,21.5 µM
CCOC(=O)c1cc(-c2ccccc2)sc1NC(=O)c1c(F)c(F)c(F)c(F)c1F,Mycobacterium tuberculosis,"microbial growth, resazurin",H37RV,,MIC,> 200 µM
CC1=NN(CNc2ccc(C(=O)O)cc2)C(=O)C1=NNn1c(-c2ccccc2)nc2ccccc2c1=O,Monascus purpureus,"microbial growth, broth dilution",,,MIC,101 µM
COc1ccccc1-c1nc(N2CCC(c3ccccn3)C2)c2ccccc2n1 (centres unmarked),Trypanosoma cruzi,"parasite growth, imaging",U2OS,"intracellular, amastigote",IC50,0.91 µM
CCOC(=O)c1cc(-c2ccccc2)sc1NC(=O)c1cc(C(F)(F)F)cc(C(F)(F)F)c1,Mycobacterium tuberculosis,"microbial growth, resazurin",H37RV,,MIC,> 200 µM
N#Cc1cccc(-c2nc(N3CCC(c4ccccn4)C3)c3ccccc3n2)c1 (centres unmarked),Trypanosoma cruzi,"parasite growth, imaging",U2OS,"intracellular, amastigote",IC50,6.92 µM
O=C1NN=C(N=Cc2ccccc2O)C1=NNn1c(-c2ccccc2)nc2ccccc2c1=O,Monascus purpureus,"microbial growth, broth dilution",,,MIC,111 µM
CCOC(=O)c1c(NC(=O)c2c(F)c(F)c(F)c(F)c2F)sc2c1CCN(C(=O)OC(C)(C)C)C2,Mycobacterium tuberculosis,"microbial growth, resazurin",H37RV,7 days,MIC,> 100 µM
Cc1cc2nc(C(=O)N3CCOCC3)cc(-c3ccccc3Cl)c2c(C)c1-c1ccncc1,Mycobacterium tuberculosis,microbial growth,H37RV,,MIC90,15 µM
CCOC(=O)c1c(NC(=O)c2ccccc2)sc2c1CCN(C(=O)OC(C)(C)C)C2,Mycobacterium tuberculosis,"microbial growth, resazurin",H37RV,,MIC,> 200 µM
c1ccc2c(N3CCCCC3)nc(-n3cccn3)nc2c1,Trypanosoma cruzi,"parasite growth, imaging",U2OS,"intracellular, amastigote",IC50,8.96 µM
CC1=NN(CNC(=O)c2ccccn2)C(=O)C1=NNn1c(-c2ccccc2)nc2ccccc2c1=O,Monascus purpureus,"microbial growth, broth dilution",,,MIC,104 µM
c1ccc(-c2nc(N3CCC(c4ccccn4)C3)c3ccccc3n2)cc1 (centres unmarked),Trypanosoma cruzi,"parasite growth, imaging",U2OS,"intracellular, amastigote",IC50,4.82 µM
CCOC(=O)c1c(NC(=O)c2cc(C(F)(F)F)cc(C(F)(F)F)c2)sc2c1CCN(C(=O)OC(C)(C)C)C2,Mycobacterium tuberculosis,"microbial growth, resazurin",H37RV,7 days,MIC,> 100 µM
CC1(C)S[C@@H]2[C@H](NC(=O)[C@H](N)c3ccccc3)C(=O)N2[C@H]1C(=O)O,Plesiomonas shigelloides,"microbial growth, agar dilution",,26.93 µM,inhibition,100%
CCOC(=O)c1c(NC(=O)c2ccccc2)sc2c1CCN(CC)C2,Mycobacterium tuberculosis,"microbial growth, resazurin",H37RV,,MIC,279 µM
c1ccc(-c2nc(N3CCCC3)c3ccccc3n2)nc1,Trypanosoma cruzi,"parasite growth, imaging",U2OS,"intracellular, amastigote",IC50,3.1 µM
